Converted amounts (≈) assume the structure as drawn.
Legend:
Type in all cases: functional
[1] = test system: Streptococcus pneumoniae; assay: Antibacterial activity against erythromycin-resistant Streptococcus pneumoniae 07P390 by broth microdilution method
How it was run: (§1)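 Clinical isolates were supplied by China's Ministry of Health National Antimicrobial Resistance Investigation Net (MOHNARIN). Activity was reported as minimum inhibitory concentration (MIC), determined by broth microdilution following NCCLS recommendations.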

[2] = test system: Staphylococcus aureus; assay: Antibacterial activity against methicillin-susceptible Staphylococcus aureus ANS46 by broth microdilution method
How it was run: (§2)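 Strains were ATCC reference strains or clinical isolates from China's national antimicrobial resistance surveillance network (MOHNARIN). In vitro activity was measured by broth microdilution following NCCLS recommendations. Results are reported as minimum inhibitory concentration (MIC) in mg/L.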

[3] = test system: Haemophilus influenzae; assay: Antibacterial activity against erythromycin-susceptible Haemophilus influenzae 07O339 by broth microdilution method; how it was run: as §2
[4] = test system: Streptococcus pyogenes; assay: Antibacterial activity against erythromycin-susceptible Streptococcus pyogenes 07U084 by broth microdilution method; how it was run: as §2
[5] = test system: Streptococcus pyogenes; assay: Antibacterial activity against erythromycin-resistant Streptococcus pyogenes 01-533 by broth microdilution method; how it was run: as §1
[6] = test system: Staphylococcus epidermidis; assay: Antibacterial activity against methicillin-resistant Staphylococcus epidermidis 07R066 by broth microdilution method; how it was run: as §1
[7] = test system: Staphylococcus epidermidis; assay: Antibacterial activity against methicillin-resistant Staphylococcus epidermidis 07A066 by broth microdilution method; how it was run: as §1
[8] = test system: Haemophilus influenzae; assay: Antibacterial activity against erythromycin-susceptible Haemophilus influenzae 07O394 by broth microdilution method; how it was run: as §2
[9] = test system: Staphylococcus epidermidis; assay: Antibacterial activity against methicillin-susceptible Staphylococcus epidermidis 07T202 by broth microdilution method; how it was run: as §2
[10] = test system: Streptococcus pyogenes; assay: Antibacterial activity against erythromycin-resistant Streptococcus pyogenes 03-233 by broth microdilution method; how it was run: as §1
[11] = test system: Streptococcus pneumoniae; assay: Antibacterial activity against erythromycin-susceptible Streptococcus pneumoniae 07H252 by broth microdilution method; how it was run: as §2
[12] = test system: Streptococcus pneumoniae; assay: Antibacterial activity against erythromycin-resistant Streptococcus pneumoniae 07D201 by broth microdilution method; how it was run: as §1
[13] = test system: Streptococcus pneumoniae; assay: Antibacterial activity against erythromycin-susceptible Streptococcus pneumoniae ATCC 49619 by broth microdilution method; how it was run: as §2
[14] = test system: Streptococcus pyogenes; assay: Antibacterial activity against erythromycin-susceptible Streptococcus pyogenes 07U086 by broth microdilution method; how it was run: as §2
[15] = test system: Haemophilus influenzae; assay: Antibacterial activity against erythromycin-susceptible Haemophilus influenzae ATCC 49247 by broth microdilution method; how it was run: as §2
[16] = test system: Staphylococcus epidermidis; assay: Antibacterial activity against methicillin-susceptible Staphylococcus epidermidis 07C134 by broth microdilution method; how it was run: as §1
[17] = test system: Staphylococcus aureus; assay: Antibacterial activity against methicillin-susceptible Staphylococcus aureus ATCC 29213 by broth microdilution method; how it was run: as §2
[18] = test system: Haemophilus influenzae; assay: Antibacterial activity against erythromycin-susceptible Haemophilus influenzae 07O114 by broth microdilution method; how it was run: as §2

| Compound | MIC [1] [µg/mL] | MIC [2] [µg/mL] | MIC [3] [µg/mL] | MIC [4] [µg/mL] | MIC [5] [µg/mL] | MIC [6] [µg/mL] | MIC [7] [µg/mL] | MIC [8] [µg/mL] | MIC [9] [µg/mL] | MIC [10] [µg/mL] | MIC [11] [µg/mL] | MIC [12] [µg/mL] | MIC [13] [µg/mL] | MIC [14] [µg/mL] | MIC [15] [µg/mL] | MIC [16] [µg/mL] | MIC [17] [µg/mL] | MIC [18] [µg/mL] |
| --- | --- | --- | --- | --- | --- | --- | --- | --- | --- | --- | --- | --- | --- | --- | --- | --- | --- | --- |
| CC[C@H]1OC(=O)[C@H](C)C(=O)[C@H](C)[C@@H](O[C@@H]2O[C@H](C)C[C@H](N(C)C)[C@H]2O)[C@@](C)(OC)C[C@@H](C)C(=O)[C@H](C)[C@H]2N(CCCSc3nnnn3-c3ccccc3)C(=O)O[C@]12C | 0.5 (≈ 0.602 µM) | > 32 | 32 (≈ 38.5 µM) | 0.125 (≈ 0.15 µM) | 2 (≈ 2.41 µM) | 0.25 (≈ 0.301 µM) | 0.5 (≈ 0.602 µM) | 32 (≈ 38.5 µM) | > 32 | > 32 | 1 (≈ 1.2 µM) | > 32 | 0.125 (≈ 0.15 µM) | 0.125 (≈ 0.15 µM) | 16 (≈ 19.3 µM) | 0.5 (≈ 0.602 µM) | 0.25 (≈ 0.301 µM) | 16 (≈ 19.3 µM) |
| CC[C@H]1OC(=O)[C@H](C)C(=O)[C@H](C)[C@@H](O[C@@H]2O[C@H](C)C[C@H](N(C)C)[C@H]2O)[C@@](C)(OC)C[C@@H](C)C(=O)[C@H](C)[C@H]2N(CCCSc3nccs3)C(=O)O[C@]12C | 0.25 (≈ 0.325 µM) | > 32 | 4 (≈ 5.19 µM) | ≤ 0.016 | 0.5 (≈ 0.649 µM) | 0.062 (≈ 0.0805 µM) | 0.125 (≈ 0.162 µM) | 4 (≈ 5.19 µM) | > 32 | > 32 | 0.5 (≈ 0.649 µM) | > 32 | 0.031 (≈ 0.0403 µM) | ≤ 0.016 | 4 (≈ 5.19 µM) | 0.125 (≈ 0.162 µM) | 0.125 (≈ 0.162 µM) | 4 (≈ 5.19 µM) |
| CC[C@H]1OC(=O)[C@H](C)C(=O)[C@H](C)[C@@H](O[C@@H]2O[C@H](C)C[C@H](N(C)C)[C@H]2O)[C@@](C)(OC)C[C@@H](C)C(=O)[C@H](C)[C@H]2N(CCCSc3nncs3)C(=O)O[C@]12C | 0.5 (≈ 0.648 µM) | > 16 | 2 (≈ 2.59 µM) | 0.062 (≈ 0.0804 µM) | 1 (≈ 1.3 µM) | 0.5 (≈ 0.648 µM) | 0.25 (≈ 0.324 µM) | 2 (≈ 2.59 µM) | > 16 | > 16 | 2 (≈ 2.59 µM) | > 16 | ≤ 0.016 | 0.062 (≈ 0.0804 µM) | 2 (≈ 2.59 µM) | 0.25 (≈ 0.324 µM) | 0.25 (≈ 0.324 µM) | 2 (≈ 2.59 µM) |
| CC[C@H]1OC(=O)[C@H](C)C(=O)[C@H](C)[C@@H](O[C@@H]2O[C@H](C)C[C@H](N(C)C)[C@H]2O)[C@@](C)(OC)C[C@@H](C)C(=O)[C@H](C)[C@H]2N(CCCSc3nccc(C)n3)C(=O)O[C@]12C | 0.25 (≈ 0.321 µM) | > 32 | 8 (≈ 10.3 µM) | 0.125 (≈ 0.16 µM) | 2 (≈ 2.57 µM) | 0.25 (≈ 0.321 µM) | 0.5 (≈ 0.642 µM) | 8 (≈ 10.3 µM) | > 32 | 2 (≈ 2.57 µM) | 8 (≈ 10.3 µM) | > 32 | 0.062 (≈ 0.0796 µM) | 0.125 (≈ 0.16 µM) | 8 (≈ 10.3 µM) | 0.25 (≈ 0.321 µM) | 0.5 (≈ 0.642 µM) | 8 (≈ 10.3 µM) |
| CC[C@H]1OC(=O)[C@H](C)C(=O)[C@H](C)[C@@H](O[C@@H]2O[C@H](C)C[C@H](N(C)C)[C@H]2O)[C@@](C)(OC)C[C@@H](C)C(=O)[C@H](C)[C@H]2N(CCCSc3ccoc3C)C(=O)O[C@]12C | 0.25 (≈ 0.326 µM) | > 16 | 16 (≈ 20.9 µM) | 0.125 (≈ 0.163 µM) | 0.5 (≈ 0.652 µM) | 0.25 (≈ 0.326 µM) | 0.25 (≈ 0.326 µM) | 16 (≈ 20.9 µM) | > 16 | > 16 | 1 (≈ 1.3 µM) | > 16 | 0.031 (≈ 0.0404 µM) | 0.125 (≈ 0.163 µM) | 16 (≈ 20.9 µM) | 0.25 (≈ 0.326 µM) | 0.25 (≈ 0.326 µM) | 8 (≈ 10.4 µM) |
| CC[C@H]1OC(=O)[C@H](C)C(=O)[C@H](C)[C@@H](O[C@@H]2O[C@H](C)C[C@H](N(C)C)[C@H]2O)[C@@](C)(OC)C[C@@H](C)C(=O)/C(C)=C/[C@]1(C)OC(=O)NCCCSc1nc2ccccc2o1 | > 16 | > 16 | > 16 | 2 (≈ 2.49 µM) | > 16 | 4 (≈ 4.98 µM) | 4 (≈ 4.98 µM) | > 16 | > 16 | > 16 | 16 (≈ 19.9 µM) | > 16 | 2 (≈ 2.49 µM) | 2 (≈ 2.49 µM) | > 16 | 4 (≈ 4.98 µM) | 4 (≈ 4.98 µM) | > 16 |
